Key:
ALR1 = ALR1 (Bos taurus, UniProt Q3ZCJ2); experiment: ALR1 in vitro enzyme inhibition assay; type: biochemical, calf
In short: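 Enzyme in sodium phosphate buffer pH 6.2, preincubated 10 min at 32 °C with test compound and substrate, without NADPH. Reaction started with NADPH and followed for 5 min. Absorbance read before and after cofactor addition gives % inhibition. Compound dissolved in DMSO and diluted in water to 0.1% DMSO in assay. Valproic acid is the standard. IC50 from nonlinear regression of log concentration vs remaining activity.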

[1] = DPPH free-radical scavenging; settings: DPPH 0.025 mg mL–1 in methanol, 100 μM test compound, 517 nm
In short: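 Test compound mixed with methanolic DPPH and read spectrophotometrically. Percent scavenging is calculated from absorbance of sample relative to control. Ascorbic acid is the positive control.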

[2] = system: advanced glycation end products (AGEs); experiment: Bovine serum albumin glycation; type: biochemical; settings: BSA 1 mg mL–1, 0.5 M glucose, test compound (1 mM), pH 7.4, 50 °C, 4 days; AG positive control 100 μM
In short: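 BSA and glucose were incubated in 0.1 M PBS, in the dark, with or without test compound. AGE fluorescence was read at excitation 350 nm and emission 460 nm. Percent inhibition was calculated from the glucose-dependent fluorescence increase (BSA ± glucose), compared with the BSA + glucose signal with or without test compound. A vehicle served as the negative control. Values are mean ± S.E.M. of three independent incubations, with Student t-test vs aminoguanidine.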

ALR2 = ALR2 (Homo sapiens, UniProt P15121); experiment: ALR2 in vitro enzyme inhibition assay; type: biochemical; settings: for selectivity of inhibition, ALR2 versus ALR1 (in words): judged from ALR1 and ALR2 in vitro inhibition data

Chain of ALR1 (Q3ZCJ2 whole entry): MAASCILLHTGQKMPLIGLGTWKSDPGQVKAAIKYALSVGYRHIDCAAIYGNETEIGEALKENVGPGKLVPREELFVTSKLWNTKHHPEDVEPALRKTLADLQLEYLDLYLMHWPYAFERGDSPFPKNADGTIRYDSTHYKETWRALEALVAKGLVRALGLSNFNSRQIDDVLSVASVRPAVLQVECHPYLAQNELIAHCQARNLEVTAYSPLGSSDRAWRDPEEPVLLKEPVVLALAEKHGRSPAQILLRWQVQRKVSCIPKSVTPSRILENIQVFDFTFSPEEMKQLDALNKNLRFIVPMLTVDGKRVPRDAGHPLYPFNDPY

Structure (SMILES)	IC50 (ALR1) [µM]	IC50 (ALR2) [µM]	selectivity of inhibition, ALR2 versus ALR1 (in words) (ALR2)	% FRSA (percent free-radical scavenging activity) [1] [%]	% inhibition of AGEs (advanced glycation end-product formation) [2] [%]
Cc1ccc(O)c(C=NNC(=S)Nc2ccccc2)c1 [3a, 2-(2-Hydroxy-5-methylbenzylidene)-N-phenylhydrazinecarbothioamide]	5.13 ± 0.037	4.99 ± 0.035	strong but nonselective inhibition of ALR1 and ALR2	56.78	59.12
Cc1ccc(O)c(C=NNC(=S)NCc2ccc(Cl)cc2)c1 [3d, N-(4-Chlorobenzyl)-2-(2-hydroxy-5-methylbenzylidene)hydrazinecarbothioamide]				61.34	62.81
Cc1ccc(O)c(C=NNC(=S)NCc2ccccc2)c1 [3e, N-Benzyl-2-(2-hydroxy-5-methylbenzylidene)hydrazinecarbothioamide]				65.66	56.73
Cc1ccc(O)c(C=NNC(=S)NC2CCCCC2)c1 [3f, N-Cyclohexyl-2-(2-hydroxy-5-methylbenzylidene)hydrazinecarbothioamide]				57.84	59.86
Cc1ccc(O)c(C=NNC(=S)Nc2ccc(Br)cc2)c1 [3g, N-(4-Bromophenyl)-2-(2-hydroxy-5-methylbenzylidene)hydrazinecarbothioamide]		8.37 ± 0.062	strong and selective inhibition of ALR2	53.56	51.33
Cc1ccc(NC(=S)NN=Cc2cc(C)ccc2O)cc1 [3h, 2-(2-Hydroxy-5-methylbenzylidene)-N-(p-tolyl)hydrazinecarbothioamide]	15.8 ± 0.027	3.8 ± 0.072	strong but nonselective inhibition of ALR1 and ALR2	64.94	
Cc1ccc(O)c(C=NNC(=S)Nc2c(C)cccc2C)c1 [3i, N-(2,6-Dimethylphenyl)-2-(2-hydroxy-5-methylbenzylidene)hydrazinecarbothioamide]	2.14 ± 0.031	2.06 ± 0.057	strong but nonselective inhibition of ALR1 and ALR2	71.34	64.41
Cc1ccc(O)c(C=NNC(=S)Nc2ccccc2C)c1 [3m, 2-(2-Hydroxy-5-methylbenzylidene)-N-(o-tolyl)hydrazinecarbothioamide]	4.57 ± 0.076	1.96 ± 0.029	strong but nonselective inhibition of ALR1 and ALR2	63.87	53.08
Cc1ccc(O)c(C=NNC(=S)Nc2ccc(N(C)C)cc2)c1 [3p, N-(4-(Dimethylamino)phenyl)-2-(2-hydroxy-5-methylbenzylidene)hydrazinecarbothioamide]		10.67 ± 0.064	strong and selective inhibition of ALR2	71.53	64.81
N=C(N)NN [6-AG, 6-Aminoguanidine, reference compound]					79.34

Second part, led by results:

IC50 (ALR1) [µM]	IC50 (ALR2) [µM]	selectivity of inhibition, ALR2 versus ALR1 (in words) (ALR2)	Structure (SMILES)	% FRSA (percent free-radical scavenging activity) [1] [%]	% inhibition of AGEs (advanced glycation end-product formation) [2] [%]
	2.55 ± 0.021	strong and selective inhibition of ALR2	Cc1ccc(NC(=S)NN=Cc2cc(C)ccc2O)c(C)c1 [3b, N-(2,4-Dimethylphenyl)-2-(2-hydroxy-5-methylbenzylidene)hydrazinecarbothioamide]	63.24	50.78
	1.42 ± 0.024	strong and selective inhibition of ALR2	COc1cccc(NC(=S)NN=Cc2cc(C)ccc2O)c1 [3c, 2-(2-Hydroxy-5-methylbenzylidene)-N-(3-methoxyphenyl)hydrazinecarbothioamide]	65.67	66.40
	4.95 ± 0.066	strong and selective inhibition of ALR2	Cc1ccc(O)c(C=NNC(=S)Nc2ccc(F)cc2F)c1 [3j, N-(2,4-Difluorophenyl)-2-(2-hydroxy-5-methylbenzylidene)hydrazinecarbothioamide]	66.57	61.60
	14.03 ± 0.047	strong and selective inhibition of ALR2	Cc1ccc(O)c(C=NNC(=S)Nc2cccc(F)c2)c1 [3k, N-(3-Fluorophenyl)-2-(2-hydroxy-5-methylbenzylidene)hydrazinecarbothioamide]	53.88	
	3.8 ± 0.027	strong and selective inhibition of ALR2	Cc1ccc(O)c(C=NNC(=S)Nc2ccc(Cl)cc2)c1 [3l, N-(4-Chlorophenyl)-2-(2-hydroxy-5-methylbenzylidene)hydrazinecarbothioamide]	62.44	56.61
	3.11 ± 0.038	strong and selective inhibition of ALR2	Cc1ccc(O)c(C=NNC(=S)Nc2ccc(C(C)C)cc2)c1 [3n, 2-(2-Hydroxy-5-methylbenzylidene)-N-(4-isopropylphenyl)hydrazinecarbothioamide]	55.93	68.66
	12.15 ± 0.083	strong and selective inhibition of ALR2	Cc1ccc(O)c(C=NNC(=S)NCCc2ccccc2)c1 [3o, 2-(2-Hydroxy-5-methylbenzylidene)-N-phenethylhydrazinecarbothioamide]	68.56	

Reference: paper PMC9352332 (ACS Omega, 2022)
